Reference: ChEMBL document CHEMBL4387700, “A novel, potent, and orally bioavailable thiazole HCV NS5A inhibitor for the treatment of hepatitis C virus” (Eur J Med Chem, 2019)

Assay: Cytotoxicity against human HuH7 cells assessed as reduction in cell viability by MTS assay
Assay type: cell-based, Huh-7
Summary of the method: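 Viability of Huh-7 cells was read by MTS assay.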

| SMILES | CC50 [µM] |
| --- | --- |
| O=C(N[C@H](C(=O)N1CCC[C@H]1c1ncc(-c2ccc(-c3ccc(-c4cnc([C@@H]5CCCN5C(=O)[C@H](NC(=O)c5ccncc5)c5ccccc5)s4)cc3)cc2)s1)c1ccccc1)c1ccncc1 | > 50 |
| COC(=O)N[C@H](C(=O)N1CCC[C@H]1c1ncc(-c2ccc(-c3ccc(-c4cnc([C@@H]5CCCN5C(=O)[C@@H](NC(=O)OC)c5ccccc5)s4)cc3)cc2)s1)c1ccccc1 | > 50 |
| CS(=O)(=O)N[C@H](C(=O)N1CCC[C@H]1c1ncc(-c2ccc(-c3ccc(-c4cnc([C@@H]5CCCN5C(=O)[C@H](NS(C)(=O)=O)c5ccccc5)s4)cc3)cc2)s1)c1ccccc1 | > 50 |
| O=C(N[C@@H](C(=O)N1CCC[C@H]1c1ncc(-c2ccc(-c3ccc(-c4cnc([C@@H]5CCCN5C(=O)[C@H](NC(=O)c5ccncc5)c5ccccc5)s4)cc3)cc2)s1)c1ccccc1)c1ccncc1 | > 50 |
| O=C(N[C@H](C(=O)N1CCC[C@H]1c1ncc(-c2ccc(-c3ccc(-c4cnc([C@@H]5CCCN5C(=O)[C@H](NC(=O)C5CCC5)c5ccccc5)s4)cc3)cc2)s1)c1ccccc1)C1CCC1 | > 50 |
| O=C(N[C@H](C(=O)N1CCC[C@H]1c1ncc(-c2ccc(-c3ccc(-c4cnc([C@@H]5CCCN5C(=O)[C@H](NC(=O)C5CCCC5)c5ccccc5)s4)cc3)cc2)s1)c1ccccc1)C1CCCC1 | > 50 |
| O=C(N[C@@H](C(=O)N1CCC[C@H]1c1ncc(-c2ccc(-c3ccc(-c4cnc([C@@H]5CCCN5C(=O)[C@H](NC(=O)N5CCCCC5)c5ccccc5)s4)cc3)cc2)s1)c1ccccc1)N1CCCCC1 | > 50 |
| CCN(CC)CCC(=O)N[C@@H](C(=O)N1CCC[C@H]1c1ncc(-c2ccc(-c3ccc(-c4cnc([C@@H]5CCCN5C(=O)[C@H](NC(=O)CCN(CC)CC)c5ccccc5)s4)cc3)cc2)s1)c1ccccc1 | > 50 |
| O=C(N[C@H](C(=O)N1CCC[C@H]1c1ncc(-c2ccc(-c3ccc(-c4cnc([C@@H]5CCCN5C(=O)[C@H](NC(=O)c5ccsc5)c5ccccc5)s4)cc3)cc2)s1)c1ccccc1)c1ccsc1 | > 50 |
| CC(=O)N[C@H](C(=O)N1CCC[C@H]1c1ncc(-c2ccc(-c3ccc(-c4cnc([C@@H]5CCCN5C(=O)[C@H](NC(C)=O)c5ccccc5)s4)cc3)cc2)s1)c1ccccc1 | > 50 |
| O=C(N[C@@H](C(=O)N1CCC[C@H]1c1ncc(-c2ccc(-c3ccc(-c4cnc([C@@H]5CCCN5C(=O)[C@H](NC(=O)N5CCOCC5)c5ccccc5)s4)cc3)cc2)s1)c1ccccc1)N1CCOCC1 | > 50 |
| O=C(N[C@H](C(=O)N1CCC[C@H]1c1ncc(-c2ccc(-c3ccc(-c4cnc([C@@H]5CCCN5C(=O)[C@H](NC(=O)C5CCCCC5)c5ccccc5)s4)cc3)cc2)s1)c1ccccc1)C1CCCCC1 | > 50 |
| O=C(CCN1CCOCC1)N[C@H](C(=O)N1CCC[C@H]1c1ncc(-c2ccc(-c3ccc(-c4cnc([C@@H]5CCCN5C(=O)[C@H](NC(=O)CCN5CCOCC5)c5ccccc5)s4)cc3)cc2)s1)c1ccccc1 | > 50 |
| O=C(N[C@H](C(=O)N1CCC[C@H]1c1ncc(-c2ccc(-c3ccc(-c4cnc([C@@H]5CCCN5C(=O)[C@H](NC(=O)c5cccs5)c5ccccc5)s4)cc3)cc2)s1)c1ccccc1)c1cccs1 | > 50 |
| CC(=O)N[C@@H](C(=O)N1CCC[C@H]1c1ncc(-c2ccc(-c3ccc(-c4cnc([C@@H]5CCCN5C(=O)[C@H](NC(C)=O)c5ccccc5)s4)cc3)cc2)s1)c1ccccc1 | > 50 |
| O=C(N[C@H](C(=O)N1CCC[C@H]1c1ncc(-c2ccc(-c3ccc(-c4cnc([C@@H]5CCCN5C(=O)[C@H](NC(=O)N5CCCC5)c5ccccc5)s4)cc3)cc2)s1)c1ccccc1)N1CCCC1 | > 50 |
| O=C(N[C@@H](C(=O)N1CCC[C@H]1c1ncc(-c2ccc(-c3ccc(-c4cnc([C@@H]5CCCN5C(=O)[C@H](NC(=O)c5ccoc5)c5ccccc5)s4)cc3)cc2)s1)c1ccccc1)c1ccoc1 | > 50 |

| SMILES | CC50 [µM] |
| --- | --- |
| O=C(N[C@@H](C(=O)N1CCC[C@H]1c1ncc(-c2ccc(-c3ccc(-c4cnc([C@@H]5CCCN5C(=O)[C@H](NC(=O)N5CCCC5)c5ccccc5)s4)cc3)cc2)s1)c1ccccc1)N1CCCC1 | > 50 |
| COC(=O)N[C@@H](CC(C)C)C(=O)N1CCC[C@H]1c1ncc(-c2ccc(-c3ccc(-c4cnc([C@@H]5CCCN5C(=O)[C@H](CC(C)C)NC(=O)OC)s4)cc3)cc2)s1 | > 50 |
| O=C(N[C@@H](C(=O)N1CCC[C@H]1c1ncc(-c2ccc(-c3ccc(-c4cnc([C@@H]5CCCN5C(=O)[C@H](NC(=O)c5ccsc5)c5ccccc5)s4)cc3)cc2)s1)c1ccccc1)c1ccsc1 | > 50 |
| O=C(N[C@H](C(=O)N1CCC[C@H]1c1ncc(-c2ccc(-c3ccc(-c4cnc([C@@H]5CCCN5C(=O)[C@H](NC(=O)c5ccccc5)c5ccccc5)s4)cc3)cc2)s1)c1ccccc1)c1ccccc1 | > 50 |
| CC[C@H](NC(=O)OC)C(=O)N1CCC[C@H]1c1ncc(-c2ccc(-c3ccc(-c4cnc([C@@H]5CCCN5C(=O)[C@H](CC)NC(=O)OC)s4)cc3)cc2)s1 | > 50 |
| CC(C)[C@H](NC(=O)Oc1ccccc1)C(=O)N1CCC[C@H]1c1ncc(-c2ccc(-c3ccc(-c4cnc([C@@H]5CCCN5C(=O)[C@@H](NC(=O)Oc5ccccc5)C(C)C)s4)cc3)cc2)s1 | > 50 |
| O=C(CCN1CCCCC1)N[C@@H](C(=O)N1CCC[C@H]1c1ncc(-c2ccc(-c3ccc(-c4cnc([C@@H]5CCCN5C(=O)[C@H](NC(=O)CCN5CCCCC5)c5ccccc5)s4)cc3)cc2)s1)c1ccccc1 | > 50 |
| COC(=O)N[C@H](C(=O)N1CCC[C@H]1c1ncc(-c2ccc(-c3ccc(-c4cnc([C@@H]5CCCN5C(=O)[C@H](NC(=O)OC)c5ccccc5)s4)cc3)cc2)s1)c1ccccc1 | > 50 |
| COC(=O)N[C@H](C(=O)N1CCC[C@H]1c1ncc(-c2ccc(-c3ccc(-c4cnc([C@@H]5CCCN5C(=O)[C@@H](NC(=O)OC)C(C)C)s4)cc3)cc2)s1)C(C)C | > 50 |
| CCCC(=O)N[C@H](C(=O)N1CCC[C@H]1c1ncc(-c2ccc(-c3ccc(-c4cnc([C@@H]5CCCN5C(=O)[C@H](NC(=O)CCC)c5ccccc5)s4)cc3)cc2)s1)c1ccccc1 | > 50 |
| O=C(N[C@H](C(=O)N1CCC[C@H]1c1ncc(-c2ccc(-c3ccc(-c4cnc([C@@H]5CCCN5C(=O)[C@H](NC(=O)c5cccnc5)c5ccccc5)s4)cc3)cc2)s1)c1ccccc1)c1cccnc1 | > 50 |
| O=C(N[C@H](C(=O)N1CCC[C@H]1c1ncc(-c2ccc(-c3ccc(-c4cnc([C@@H]5CCCN5C(=O)[C@H](NC(=O)c5ccccn5)c5ccccc5)s4)cc3)cc2)s1)c1ccccc1)c1ccccn1 | > 50 |
| O=C(CCn1cccc1)N[C@@H](C(=O)N1CCC[C@H]1c1ncc(-c2ccc(-c3ccc(-c4cnc([C@@H]5CCCN5C(=O)[C@H](NC(=O)CCn5cccc5)c5ccccc5)s4)cc3)cc2)s1)c1ccccc1 | > 50 |
| COC(=O)N[C@@H](C(=O)N1CCC[C@H]1c1ncc(-c2ccc(-c3ccc(-c4cnc([C@@H]5CCCN5C(=O)[C@H](NC(=O)OC)c5ccccc5)s4)cc3)cc2)s1)c1ccccc1 | > 50 |
| O=C(N[C@@H](C(=O)N1CCC[C@H]1c1ncc(-c2ccc(-c3ccc(-c4cnc([C@@H]5CCCN5C(=O)[C@H](NC(=O)c5cccs5)c5ccccc5)s4)cc3)cc2)s1)c1ccccc1)c1cccs1 | > 50 |
| CC(C)(C)[C@@H](NC(=O)C1CC1)C(=O)N1CCC[C@H]1c1ncc(-c2ccc(-c3ccc(-c4cnc([C@@H]5CCCN5C(=O)[C@H](NC(=O)C5CC5)C(C)(C)C)s4)cc3)cc2)s1 | > 50 |
| CN1CCN(CCC(=O)N[C@@H](C(=O)N2CCC[C@H]2c2ncc(-c3ccc(-c4ccc(-c5cnc([C@@H]6CCCN6C(=O)[C@H](NC(=O)CCN6CCN(C)CC6)c6ccccc6)s5)cc4)cc3)s2)c2ccccc2)CC1 | > 50 |
